Experimental data reported in ChEMBL document CHEMBL1687899, “Structure-activity relationships in nucleotide oligomerization domain 1 (Nod1) agonistic γ-glutamyldiaminopimelic acid derivatives” (J Med Chem, 2011).
Values belong to the molecule of their own block, whether it stands above or below them. Calls of active or inactive are those of the source. The calls are words filed in the database; no cut-off is given here.

Assays:
[1] = target: T1, Nucleotide-binding oligomerization domain-containing protein 1 (Homo sapiens, UniProt Q9Y239); assay: Agonist activity at human NOD-1 expressed in human HEK293 cells assessed as NF-kappaB induction by spectrophotometric analysis; assay type: functional, cell-based
T1 sequence (Q9Y239 whole entry): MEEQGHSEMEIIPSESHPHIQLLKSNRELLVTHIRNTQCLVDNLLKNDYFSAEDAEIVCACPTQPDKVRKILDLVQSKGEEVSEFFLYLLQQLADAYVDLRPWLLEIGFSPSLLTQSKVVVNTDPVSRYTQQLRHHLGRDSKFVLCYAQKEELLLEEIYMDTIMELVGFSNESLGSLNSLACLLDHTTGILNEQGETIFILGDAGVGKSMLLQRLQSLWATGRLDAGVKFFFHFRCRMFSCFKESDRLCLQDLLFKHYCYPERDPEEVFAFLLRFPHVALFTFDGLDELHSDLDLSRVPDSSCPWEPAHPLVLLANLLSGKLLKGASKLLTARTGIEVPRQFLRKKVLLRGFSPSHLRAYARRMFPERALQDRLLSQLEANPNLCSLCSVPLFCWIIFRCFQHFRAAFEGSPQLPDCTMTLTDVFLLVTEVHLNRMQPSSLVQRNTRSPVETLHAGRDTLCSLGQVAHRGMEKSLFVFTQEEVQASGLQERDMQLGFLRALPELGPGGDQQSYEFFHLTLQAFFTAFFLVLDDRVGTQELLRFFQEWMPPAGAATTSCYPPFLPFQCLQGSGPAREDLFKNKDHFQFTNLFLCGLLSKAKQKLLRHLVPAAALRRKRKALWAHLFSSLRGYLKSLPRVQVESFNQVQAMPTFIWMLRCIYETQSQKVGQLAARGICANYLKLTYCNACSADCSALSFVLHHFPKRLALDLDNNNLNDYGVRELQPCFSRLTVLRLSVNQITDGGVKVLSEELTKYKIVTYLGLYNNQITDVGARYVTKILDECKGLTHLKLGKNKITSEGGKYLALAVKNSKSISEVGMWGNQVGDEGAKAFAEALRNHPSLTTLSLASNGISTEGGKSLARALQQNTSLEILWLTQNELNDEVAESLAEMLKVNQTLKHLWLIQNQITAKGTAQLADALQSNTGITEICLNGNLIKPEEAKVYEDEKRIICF
Outline: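 HEK-Blue cells (HEK293 stably transfected with human Nod1 and an NF-κB/AP-1-inducible secreted alkaline phosphatase reporter) were kept in selection medium with zeocin and normocin. Cells at ~10^5 cells/mL were grown to confluency and then given graded compound concentrations. Supernatant sAP was read spectrophotometrically at 620 nm with an alkaline phosphatase-specific chromogen.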

[2] = test system: PBMC; assay: Downregulation of interleukin 8RB in human PBMC at 20 ug/ml after 2 hrs; assay type: functional
Outline: (§1)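 PBMCs were isolated from fresh heparin-anticoagulated human blood and stimulated with compound at 20 μg/mL for 2 h. Total RNA was extracted from treated and negative-control PBMC samples for transcriptomal profiling.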

[3] = test system: PBMC; assay: Upregulation of interleukin 1F5 in human PBMC at 20 ug/ml after 2 hrs; assay type: functional; outline: as §1
[4] = test system: PBMC; assay: Upregulation of interleukin 2RA in human PBMC at 20 ug/ml after 2 hrs; assay type: functional; outline: as §1
[5] = test system: PBMC; assay: Upregulation of interleukin 1F9 in human PBMC at 20 ug/ml after 2 hrs; assay type: functional; outline: as §1
[6] = test system: PBMC; assay: Upregulation of interleukin 12B in human PBMC at 20 ug/ml after 2 hrs; assay type: functional; outline: as §1
[7] = test system: PBMC; assay: Upregulation of interleukin 24 in human PBMC at 20 ug/ml after 2 hrs; assay type: functional; outline: as §1
[8] = test system: PBMC; assay: Upregulation of interleukin 19 in human PBMC at 20 ug/ml after 2 hrs; assay type: functional; outline: as §1
[9] = target: Triggering receptor expressed on myeloid cells 1 (Homo sapiens) (UniProt Q9NP99); assay: Induction of TREM-1-mediated activation of p38 MAPK signalling pathway in human PBMC at 20 ug/ml; outline: as §1
Chain of Triggering receptor expressed on myeloid cells 1 (Homo sapiens) (Q9NP99 whole entry, looked up): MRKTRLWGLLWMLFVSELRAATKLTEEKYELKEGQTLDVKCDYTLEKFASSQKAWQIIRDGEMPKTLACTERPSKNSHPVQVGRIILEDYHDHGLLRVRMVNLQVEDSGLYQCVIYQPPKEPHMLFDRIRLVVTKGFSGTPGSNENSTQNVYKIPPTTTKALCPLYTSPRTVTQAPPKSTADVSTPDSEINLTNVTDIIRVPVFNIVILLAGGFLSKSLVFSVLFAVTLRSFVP

[10] = test system: PBMC; assay: Upregulation of interleukin 8 in human PBMC at 20 ug/ml after 2 hrs; assay type: functional; outline: as §1
[11] = target: Triggering receptor expressed on myeloid cells 1 (Homo sapiens) (UniProt Q9NP99); assay: Induction of TREM-1-mediated activation of NF-kappaB signalling pathway in human PBMC at 20 ug/ml; outline: as §1
[12] = test system: PBMC; assay: Upregulation of interleukin 1RN in human PBMC at 20 ug/ml after 2 hrs; assay type: functional; outline: as §1
[13] = test system: PBMC; assay: Upregulation of interleukin 22 in human PBMC at 20 ug/ml after 2 hrs; assay type: functional; outline: as §1
[14] = Upregulation of p38 MAPK expression in human […] by flow cytometry; assay type: functional, cell-based
Outline: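 Fresh heparinized human whole blood was incubated with graded compound concentrations diluted in saline for 15 min at 37°C. Erythrocytes were lysed and leukocytes fixed in one step, then permeabilized in ice-cold methanol for 30 min. Cells were stained 60 min with PE anti-phospho-p38MAPK (pT180/pY182) or a PE IgG1 κ isotype control. Flow cytometry acquired 20,000 gated events.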

[15] = test system: PBMC; assay: Downregulation of interleukin 22RA1 in human PBMC at 20 ug/ml after 2 hrs; assay type: functional; outline: as §1
[16] = test system: PBMC; assay: Upregulation of interleukin 17A in human PBMC at 20 ug/ml after 2 hrs; assay type: functional; outline: as §1
[17] = test system: PBMC; assay: Upregulation of interleukin 3 in human PBMC at 20 ug/ml after 2 hrs; assay type: functional; outline: as §1
[18] = test system: PBMC; assay: Upregulation of interleukin 17RD in human PBMC at 20 ug/ml after 2 hrs; assay type: functional; outline: as §1
[19] = target: Triggering receptor expressed on myeloid cells 1 (Homo sapiens) (UniProt Q9NP99); assay: Induction of TREM-1-mediated dendritic cell maturation in human PBMC at 20 ug/ml; outline: as §1
[20] = target: Triggering receptor expressed on myeloid cells 1 (Homo sapiens) (UniProt Q9NP99); assay: Induction of TREM-1-mediated activation of TNFR2 signalling pathway in human PBMC at 20 ug/ml; outline: as §1
[21] = test system: PBMC; assay: Upregulation of interleukin 1F10 in human PBMC at 20 ug/ml after 2 hrs; assay type: functional; outline: as §1
[22] = target: Triggering receptor expressed on myeloid cells 1 (Homo sapiens) (UniProt Q9NP99); assay: Induction of TREM-1-mediated T-helper cell differentiation in human PBMC at 20 ug/ml; assay type: cell-based; outline: as §1
[23] = test system: PBMC; assay: Upregulation of interleukin 1alpha in human PBMC at 20 ug/ml after 2 hrs; assay type: functional; outline: as §1
[24] = target: Triggering receptor expressed on myeloid cells 1 (Homo sapiens) (UniProt Q9NP99); assay: Induction of TREM-1-mediated activation of communication between innate and adaptive immune cells in human PBMC at 20 ug/ml; assay type: cell-based; outline: as §1
[25] = test system: PBMC; assay: Downregulation of interleukin 31RA in human PBMC at 20 ug/ml after 2 hrs; assay type: functional; outline: as §1
[26] = target: Triggering receptor expressed on myeloid cells 1 (Homo sapiens) (UniProt Q9NP99); assay: Induction of TREM-1-mediated activation of IL-9 signalling pathway in human PBMC at 20 ug/ml; outline: as §1
[27] = test system: PBMC; assay: Upregulation of interleukin 18 in human PBMC at 20 ug/ml after 2 hrs; assay type: functional; outline: as §1
[28] = target: Triggering receptor expressed on myeloid cells 1 (Homo sapiens) (UniProt Q9NP99); assay: Induction of TREM-1-mediated activation of IL-6 signaling pathway in human PBMC at 20 ug/ml; outline: as §1
[29] = target: Triggering receptor expressed on myeloid cells 1 (Homo sapiens) (UniProt Q9NP99); assay: Induction of TREM-1-mediated activation of PPAR signalling pathway in human PBMC at 20 ug/ml; outline: as §1
[30] = test system: PBMC; assay: Downregulation of interleukin 1RAPL1 in human PBMC at 20 ug/ml after 2 hrs; assay type: functional; outline: as §1
[31] = test system: PBMC; assay: Upregulation of interleukin 1B in human PBMC at 20 ug/ml after 2 hrs; assay type: functional; outline: as §1
[32] = target: Triggering receptor expressed on myeloid cells 1 (Homo sapiens) (UniProt Q9NP99); assay: Induction of TREM-1-mediated LXR/RXR activation in human PBMC at 20 ug/ml; outline: as §1
[33] = test system: PBMC; assay: Upregulation of interleukin 20 in human PBMC at 20 ug/ml after 2 hrs; assay type: functional; outline: as §1
[34] = target: Triggering receptor expressed on myeloid cells 1 (Homo sapiens) (UniProt Q9NP99); assay: Induction of TREM-1-mediated activation of IRF by cytosolic pattern recognition receptors in human PBMC at 20 ug/ml; outline: as §1
[35] = test system: PBMC; assay: Downregulation of interleukin 1RAP in human PBMC at 20 ug/ml after 2 hrs; assay type: functional; outline: as §1
[36] = target: Triggering receptor expressed on myeloid cells 1 (Homo sapiens) (UniProt Q9NP99); assay: Induction of TREM-1-mediated activation of IL12 signalling and production in human PBMC at 20 ug/ml; outline: as §1
[37] = Upregulation of CD11b expression in human […] by flow cytometry; assay type: functional, cell-based
Outline: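 Fresh anticoagulated human whole blood was incubated with graded compound dilutions for 1 h at 37°C, with saline negative controls. Samples were chilled 15 min, then stained with anti-CD11b/Mac-1 on ice for 30 min so only surface CD11b was labelled. Erythrocytes were lysed and leukocytes fixed, then washed. Flow cytometry in single-color PE mode acquired 20,000 gated events.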

[38] = test system: PBMC; assay: Upregulation of interleukin 10 in human PBMC at 20 ug/ml after 2 hrs; assay type: functional; outline: as §1
[39] = target: Triggering receptor expressed on myeloid cells 1 (Homo sapiens) (UniProt Q9NP99); assay: Induction of TREM-1-mediated activation of IL-10 signalling pathway in human PBMC at 20 ug/ml; outline: as §1
[40] = test system: PBMC; assay: Upregulation of interleukin 6 in human PBMC at 20 ug/ml after 2 hrs; assay type: functional; outline: as §1

SMILES: CCCCCCCCCCCC(=O)N[C@H](CCC(=O)NCCCC[C@@H](N)C(=O)O)C(=O)O
EC50 [1]: 0.37 nM

SMILES: CCCCCCCCCCCC(=O)N[C@H](CCC(=O)NCCCC[C@H](N)C(=O)O)C(=O)O
EC50 [1]: 0.96 nM

SMILES: CCCCCCCCCCCC(=O)N[C@H](CCC(=O)NC(CCCCC(=O)O)C(=O)O)C(=O)O (stereo not given in full)
EC50 [1]: > 100 nM

SMILES: CCCCCCCCCCCC(=O)N[C@H](CCC(=O)NC(CCCC1NC(N)=NC1=O)C(=O)O)C(=O)O (stereo not given in full)
EC50 [1]: 1.31 nM

Second part, led by results:

EC50 [1]: 0.134 nM
SMILES: CCCCCCCCCCCOC(=O)[C@@H](CCC(=O)NC(CCCC(N)C(=O)O)C(=O)O)NC(=O)CCCCCCCCCCC (stereo not given in full)

Activity [9]: Active
Activity [11]: Active
Activity [19]: Active
Activity [20]: Active
Activity [22]: Active
Activity [24]: Active
Activity [26]: Active
Activity [28]: Active
Activity [29]: Active
Activity [32]: Active
Activity [34]: Active
Activity [36]: Active
Activity [39]: Active
EC50 [1]: 0.0015 nM
SMILES: CCCCCCCCCCCCN(CCCCCCCCCCCC)[C@H](CCC(=O)NC(CCCC(N)C(=O)O)C(=O)O)C(=O)O (stereo not given in full)
fold change (FC) [2]: 2.75
fold change (FC) [3]: 3.15
fold change (FC) [4]: 3.57
fold change (FC) [5]: 11.1
fold change (FC) [6]: 6.13
fold change (FC) [7]: 3.41
fold change (FC) [8]: 30.39
fold change (FC) [10]: 2.29
fold change (FC) [12]: 4.94
fold change (FC) [13]: 3.87
Activity [14]: Dose-dependent effect
fold change (FC) [15]: 3.69
fold change (FC) [16]: 10.56
fold change (FC) [17]: 5.99
fold change (FC) [18]: 3.17
fold change (FC) [21]: 2.05
fold change (FC) [23]: 14.34
fold change (FC) [25]: 4.05
fold change (FC) [27]: 2.03
fold change (FC) [30]: 2.06
fold change (FC) [31]: 4.14
fold change (FC) [33]: 4
fold change (FC) [35]: 2.02
Activity [37]: Dose-dependent effect
fold change (FC) [38]: 3.62
fold change (FC) [40]: 29.54
